The values below come from ChEMBL document CHEMBL1153467, “Synthesis and biological evaluation of imidazole derivatives as novel NOP/ORL1 receptor antagonists: exploration and optimization of alternative pyrazole structure” (Bioorg Med Chem Lett, 2009).

In data set [1] the target is T1, Nociceptin receptor (Homo sapiens, UniProt P41146). Briefly: Displacement of [125I]Tyr14-nociceptin from human ORL1 receptor expressed in CHO cells. In kind it is cell-based. Put shortly: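 Competition binding to human ORL1 receptors transfected into CHO cells, with [¹²⁵I][Tyr¹⁴]nociceptin as radioligand; values given as IC₅₀.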
T1 sequence (P41146 whole entry): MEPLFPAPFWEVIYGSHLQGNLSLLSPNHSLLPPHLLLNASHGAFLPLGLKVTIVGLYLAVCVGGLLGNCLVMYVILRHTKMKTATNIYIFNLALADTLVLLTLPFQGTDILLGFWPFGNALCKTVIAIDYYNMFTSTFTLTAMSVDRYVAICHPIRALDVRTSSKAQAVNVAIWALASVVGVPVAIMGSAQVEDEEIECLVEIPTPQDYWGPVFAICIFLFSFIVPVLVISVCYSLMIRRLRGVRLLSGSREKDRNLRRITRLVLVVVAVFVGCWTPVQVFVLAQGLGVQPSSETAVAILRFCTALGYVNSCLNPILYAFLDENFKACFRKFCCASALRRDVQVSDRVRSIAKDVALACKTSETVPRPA
Background: In a radioligand displacement assay an active substance lowers the binding of a labelled ligand.

Data set [2] deals with T1, Nociceptin receptor. Kind of data set: Antagonist activity at human cloned ORL1 receptor expressed in CHO cells assessed as inhibition of nociceptin/orphanin FQ-stimulated [35S]GTPgammaS binding. In kind it is functional, cell-based. The procedure, abridged:
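Functional antagonism measured by stimulation of [³⁵S]GTPγS binding to membranes from CHO cells expressing ORL1, run per an earlier published protocol.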
Background: GTPγS resists hydrolysis and so accumulates on activated G proteins.

The target in data set [3] is Voltage-gated inwardly rectifying potassium channel KCNH2 (Homo sapiens, UniProt Q12809). Briefly: Displacement of [35S]MK499 from human ERG expressed in HEK293 cells overexpressing Ikr channel protein. It counts as cell-based.
Chain of Voltage-gated inwardly rectifying potassium channel KCNH2 (Q12809 whole entry): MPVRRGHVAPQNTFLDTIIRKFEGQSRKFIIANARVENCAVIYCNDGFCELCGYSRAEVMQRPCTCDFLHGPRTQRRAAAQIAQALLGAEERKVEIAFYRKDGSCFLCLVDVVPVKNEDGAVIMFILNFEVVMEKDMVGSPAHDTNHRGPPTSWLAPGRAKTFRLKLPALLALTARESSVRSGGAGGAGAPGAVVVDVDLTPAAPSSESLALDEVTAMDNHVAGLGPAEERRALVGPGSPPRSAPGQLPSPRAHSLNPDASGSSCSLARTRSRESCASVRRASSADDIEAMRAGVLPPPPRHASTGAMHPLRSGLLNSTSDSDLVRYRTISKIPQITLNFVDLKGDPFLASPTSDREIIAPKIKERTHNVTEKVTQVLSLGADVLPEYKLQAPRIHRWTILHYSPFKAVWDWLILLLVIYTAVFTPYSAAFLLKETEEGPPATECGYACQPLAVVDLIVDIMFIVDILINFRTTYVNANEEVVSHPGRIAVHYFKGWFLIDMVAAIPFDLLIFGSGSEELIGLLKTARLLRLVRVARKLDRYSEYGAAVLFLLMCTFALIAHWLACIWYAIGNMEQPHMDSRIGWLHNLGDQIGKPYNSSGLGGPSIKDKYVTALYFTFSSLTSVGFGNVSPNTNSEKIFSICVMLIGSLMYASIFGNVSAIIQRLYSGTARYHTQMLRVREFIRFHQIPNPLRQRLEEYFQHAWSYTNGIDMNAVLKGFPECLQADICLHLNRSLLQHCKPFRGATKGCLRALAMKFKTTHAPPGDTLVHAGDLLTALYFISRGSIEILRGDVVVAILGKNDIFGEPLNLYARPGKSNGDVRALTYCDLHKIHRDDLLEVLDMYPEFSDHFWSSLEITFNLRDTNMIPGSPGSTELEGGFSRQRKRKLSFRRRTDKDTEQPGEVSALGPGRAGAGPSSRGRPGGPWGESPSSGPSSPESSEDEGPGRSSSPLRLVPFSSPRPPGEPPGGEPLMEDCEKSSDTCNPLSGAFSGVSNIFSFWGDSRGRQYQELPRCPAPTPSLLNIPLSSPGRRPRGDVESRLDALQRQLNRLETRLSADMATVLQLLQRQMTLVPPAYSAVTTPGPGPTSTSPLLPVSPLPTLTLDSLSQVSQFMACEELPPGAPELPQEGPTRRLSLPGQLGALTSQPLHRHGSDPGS
Data set [4] concerns MDR1 (human). Briefly: Apparent permeability across pig L-MDR1 cells overexpressing human MDR1. As to conditions: LLC-PK1. In kind it is ADME, cell-based, Sus scrofa. The procedure, abridged:
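P-gp transporter efflux assay: apparent permeability (Papp) reported in 10⁻⁶ cm/s; efflux expressed as the B–A/A–B ratio, with ratio accuracy considered compromised when Papp <10.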

Data set [5] in a line: Efflux ratio of permeability from basolateral to apical side over apical to basolateral side in pig L-MDR1 cells overexpressing human MDR1.
Data set [6] addresses T1, Nociceptin receptor. Briefly: Displacement of [125I]Tyr14-nociceptin from human ORL1 receptor expressed in CHO cells at 1 uM. In kind it is cell-based. The procedure, abridged: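 Same radioligand displacement at human ORL1 in CHO cells ([¹²⁵I][Tyr¹⁴]nociceptin), but reported as % inhibition of binding at a single 1 μM test concentration.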
A short description of data set [7]: Metabolic stability in human liver microsomes at 1 uM after 30 mins. The note with it: read-out: Stability. It counts as ADME, Microsome. Put shortly: (§1)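 Parent compound at 1 μM was incubated with human or rat liver microsomes (0.25 mg protein/ml) for 30 min at 37 °C; stability was read out as % parent remaining.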
For orientation: Liver microsomes are vesicles of endoplasmic reticulum, rich in cytochrome P450 enzymes.

Data set [8] is described as follows: Metabolic stability in rat liver microsomes at 1 uM after 30 mins. The note with it: read-out: Stability. It counts as ADME, Microsome. The procedure, abridged: as §1
Data set [9] is described as follows: Clearance in rat at 1 mg/kg, iv. The note with it: in vivo. On the set-up: dose 1 mg/kg, route intravenous. In kind it is ADME, organism-based.
A short description of data set [10]: Half life in rat at 1 mg/kg, iv. It counts as ADME, organism-based. Set-up: dose 1 mg/kg, route intravenous. The note with it: in vivo.
Data set [11] in a line: Oral bioavailability in rat at 3 mg/kg. In kind it is ADME, organism-based. The note with it: in vivo.

Usually IC50 stands for the concentration needed to halve the response being measured. Take `Cn1c(CNC2CCCC2)nc(-c2ccc(Cl)cc2Cl)c1-c1ccc(Cl)cc1`: in data set [1], the IC50 came out at 520 nM.
In general, Papp refers to a coefficient for how fast a substance crosses the barrier. For the compound `Cc1ccc(-n2c(-c3ncccc3Cl)nc(CN[C@H]3CC[C@@H](F)C3)c2C(C)C)cn1`, the concentration for half-maximal inhibition (IC50) in [1] is 1.4 nM; in data set [2], 2.3 nM; in data set [3], 15 µM. For the same compound, the Papp in data set [4] worked out at 24.1 ×10⁻⁶ cm/s. In addition, the Ratio in data set [5] turned out to be 21.8.
Usually inhibition stands for how much of the control response was suppressed. The low end stands for little suppression, the high end for strong suppression. With `Cc1c(CNC2CCCC2)oc(-c2ccc(Cl)cc2Cl)c1-c1ccc(Cl)cc1`, the IC50 in [1] is over 1000 nM. The same compound gave an inhibition in data set [6] of 25%.
The compound `CC(C)Cn1c(CNC2CCCC2)nc(-c2ccc(Cl)cc2Cl)c1-c1ccc(Cl)cc1` showed an IC50 in data set [1] of 540 nM.
In the case of `Cc1nc(CN[C@H]2CC[C@@H](F)C2)c(C(C)C)n1-c1cc(F)cc(F)c1`, the IC50 was determined as 8.6 nM in data set [1], 4.5 nM in data set [2] and 34 µM in data set [3]. The Papp in data set [4] stood at 34 ×10⁻⁶ cm/s. Moreover, the Ratio in data set [5] is reported as 3.2.
In turn, `FC(F)Cn1c(CNC2CCCC2)nc(-c2ccc(Cl)cc2Cl)c1-c1ccc(Cl)cc1` had an IC50 in data set [1] of 500 nM.
On the same count and under the same terms, next, `CCn1c(CNC2CCCC2)nc(-c2ccc(Cl)cc2Cl)c1-c1ccc(Cl)cc1`: 160 nM.
In data set [1], `FC(F)(F)Cn1c(CNC2CCCC2)nc(-c2ccc(Cl)cc2Cl)c1-c1ccc(Cl)cc1` displayed an IC50 of over 1000 nM. In data set [6], this compound registered an inhibition of 32%.
Compound `Cc1ccc(-n2c(-c3ncccc3Cl)nc(CNC3CCCC3)c2C)cn1` registered an IC50 in data set [1] of 26 nM.
On the same count and under the same terms, next, `Cc1c(CNC2CCCC2)cc(-c2ccc(Cl)cc2Cl)n1-c1ccc(Cl)cc1`: 200 nM; `Cn1c(CNC2CCCC2)nc(-c2ccc(Cl)cc2)c1-c1ccc(Cl)cc1Cl`: 850 nM.
In [1], `Clc1ccc(-c2c(-c3ccc(Cl)cc3Cl)nc(CNC3CCCC3)n2C2CCCCC2)cc1` displayed an IC50 of over 1000 nM. The inhibition in data set [6] was determined as 48%.
Compound `Clc1ccc(-c2c(-c3ccc(Cl)cc3Cl)nc(CNC3CCCC3)n2C2CCC2)cc1` registered an IC50 in data set [1] of 530 nM.
On the same count and under the same terms, as for `CC(C)n1c(CNC2CCCC2)nc(-c2ccc(Cl)cc2Cl)c1-c1ccc(Cl)cc1`, the figure is 33 nM.
Regarding `Cc1nc(CNC2CCCC2)n(C(C)C)c1-c1ccc(Cl)cc1`, the results for the IC50 in data set [1] and in data set [3] were 11 nM and 3.2 µM, respectively. For the same compound, the apparent permeability (Papp) in data set [4] came to 18.2 ×10⁻⁶ cm/s. For the same compound, the Ratio in [5] was found to be 1.
`Clc1ccc(-c2c(-c3ccc(Cl)cc3Cl)nc(CNC3CCCC3)n2C2CC2)cc1` had an IC50 in data set [1] of 190 nM.
On the same count and under the same terms, next, `Cc1c(CNC2CCCC2)nc(-c2ccc(Cl)cc2Cl)n1-c1ccc(Cl)cc1`: 28 nM.
In [1], `Clc1ccc(-c2oc(CNC3CCCC3)nc2-c2ccc(Cl)cc2Cl)cc1` came in with an IC50 of over 1000 nM. The same compound gave an inhibition in [6] of 28%.
The compound `FCCn1c(CNC2CCCC2)nc(-c2ccc(Cl)cc2Cl)c1-c1ccc(Cl)cc1` came in with an IC50 in data set [1] of 160 nM.
For the compound `Cc1ccc(-n2c(-c3ncccc3Cl)nc(CN[C@H]3CC[C@@H](F)C3)c2C)cn1`, the IC50 in data set [1] was 9.1 nM; in data set [2] it was 3.7 nM. The Papp in data set [4] was determined as 16.8 ×10⁻⁶ cm/s.
For the compound `Clc1ccc(-c2nc(CNC3CCCC3)nn2-c2ccc(Cl)cc2Cl)cc1`, the IC50 in data set [1] was over 1000 nM. The compound further displayed an inhibition in data set [6] of 48%.
Turning to `Cc1nn(-c2ccccc2)c(C)c1CNC1CCCC1`, the IC50 in [1] was over 1000 nM. The compound also yielded an inhibition in data set [6] of 44%.
As to `Clc1ccc(-c2c(-c3ccc(Cl)cc3Cl)nc(CNC3CCCC3)n2C2CCCC2)cc1`, the IC50 in data set [1] is over 1000 nM. The compound further came in with an inhibition in data set [6] of 43%.
Take `CCC(CC)n1c(CNC2CCCC2)nc(-c2ccc(Cl)cc2Cl)c1-c1ccc(Cl)cc1`: in [1], the IC50 is 160 nM.
With `COCCc1nc(CN[C@H]2CC[C@@H](F)C2)n(C(C)C)c1-c1ccc(Cl)cc1`, the IC50 in data set [1] stood at 7.6 nM; in [2], 5.6 nM. Also, in data set [4], the Papp stood at 28.6 ×10⁻⁶ cm/s.
Compound `Cn1c(CNC2CCCC2)nnc1-c1cc(F)cc(F)c1` yielded an IC50 in data set [1] of over 1000 nM. The compound further returned an inhibition in [6] of 19%.
In the case of `Cc1ccc(-n2c(-c3ncccc3Cl)nc(CNC3CCCC3)c2C(C)C)cn1`, the results for the IC50 in data set [1], in data set [2] and in data set [3] were 4.7 nM, 9.6 nM and 9.9 µM, respectively. The Papp in data set [4] turned out to be 25 ×10⁻⁶ cm/s. Further, the Ratio in data set [5] is 22.9.
The term clearance denotes the rate of elimination divided by the concentration. Broadly, the half-life is the time needed for the level to fall by half in the phase considered. A higher half-life goes with slow decline. As usually defined, the bioavailability is dose-corrected exposure relative to a reference, in per cent. Read a high bioavailability as good availability. Turning to `CCc1c(CN[C@H]2CC[C@@H](F)C2)nc(-c2ncccc2Cl)n1-c1ccc(C)nc1`, the half-maximal inhibitory concentration (IC50) in [1] turned out to be 3.2 nM; in [2], 2.3 nM; in [3], 15 µM. Further, in data set [4], the Papp came to 20.6 ×10⁻⁶ cm/s. Moreover, the figures for the remaining at 0.5 h, 1 µM in data set [7] and in data set [8] were 85% and 82%, respectively. For the same compound, the clearance in [9] was determined as 114 mL/min/kg. In data set [10], the half-life is 30 min. In data set [11], this compound returned a bioavailability of 10%. Moreover, the Ratio in data set [5] turned out to be 19.7.
As for `Clc1ccc(-c2nc(CNC3CCCC3)cn2-c2ccc(Cl)cc2Cl)cc1`, in [1], the IC50 stood at 620 nM.
The compound `CC(C)(C)n1c(CNC2CCCC2)nc(-c2ccc(Cl)cc2Cl)c1-c1ccc(Cl)cc1` showed an IC50 in [1] of over 1000 nM. Moreover, in data set [6], the inhibition is 26%.
Taken in the same sequence, the figures for `Clc1ccc(-c2sc(CNC3CCCC3)nc2-c2ccc(Cl)cc2Cl)cc1` were over 1000 nM and 7%.
Taken in the same sequence, the figures for `Cc1c(CNC2CCCC2)nnn1-c1ccc(F)c(F)c1` were over 1000 nM and 40%.
In data set [1], `Clc1ccc(-c2cc(CNC3CCCC3)nn2-c2ccc(Cl)cc2Cl)cc1` had an IC50 of 130 nM.
Still for that read-out and setting: as for `FCC(CF)n1c(CNC2CCCC2)nc(-c2ccc(Cl)cc2Cl)c1-c1ccc(Cl)cc1`, the figure is 96 nM.
